{"data": "Measured values gathered from unrelated publications", "PIK3CB": "Phosphatidylinositol 4,5-bisphosphate 3-kinase catalytic subunit beta isoform (PIK3CB, Homo sapiens, UniProt P42338)", "note": "Each line is one published result; the experiments were not run side by side."}
{"SMILES": "C1=C/COCc2cc(ccc2OCCN2CCCC2)Nc2nccc(n2)-c2cccc(c2)COC/1", "target": "PIK3CB", "test": "binding", "conditions": "0.1 µM", "endpoint": "remaining binding", "result": "98%"}
{"SMILES": "Cc1ccc(NC(=O)c2ccnc(C(F)(F)F)c2)cc1-c1cc(OCCO)nc(N2CCOCC2)c1", "target": "PIK3CB", "test": "binding", "conditions": "1 µM", "endpoint": "remaining binding", "result": "100%"}
{"SMILES": "C=CC(=O)N1CCC[C@@H](n2nc(-c3ccc(Oc4ccccc4)cc3)c3c(N)ncnc32)C1", "target": "PIK3CB", "test": "enzyme activity, inhibitor", "conditions": "1 µM", "endpoint": "inhibition", "result": "2%"}
{"SMILES": "CC(C)S(=O)(=O)c1ccc2nccc(Nc3ccc4sc(C5CCCC5)nc4c3)c2c1", "target": "Phosphatidylinositol 4,5-bisphosphate 3-kinase catalytic subunit beta isoform, with p85 (PIK3CB, Homo sapiens, UniProt P42338)", "test": "enzyme activity, inhibitor", "conditions": "1 µM", "endpoint": "activity vs control", "result": "97%"}
{"SMILES": "CC#CC(=O)N1CCC[C@H]1c1nc(-c2ccc(C(=O)Nc3ccccn3)cc2)c2c(N)nccn12", "target": "PIK3CB", "test": "enzyme activity, inhibitor", "conditions": "1 µM", "endpoint": "inhibition", "result": "0%"}
{"SMILES": "CN1CCN(C(=O)c2ccc(NC(=O)Nc3ccc(N(C)c4ccnc(Nc5ccc(CS(C)(=O)=O)cc5)n4)cc3)cc2)CC1", "target": "PIK3CB", "test": "binding", "conditions": "1 µM", "endpoint": "remaining binding", "result": "100%"}
{"SMILES": "CCCCC(=O)Nc1ccc(-c2ccc3ncn(CCC)c(=O)c3c2)cn1", "target": "PIK3CB", "test": "binding, competition with immobilised ligand", "conditions": "0.5 µM", "endpoint": "remaining binding", "result": "100%"}
{"SMILES": "Cc1nc(NC(=O)N2CCC[C@H]2C(N)=O)sc1-c1ccnc(C(C)(C)C(F)(F)F)c1", "target": "PIK3CB", "test": "enzyme activity, inhibitor, ADP detection", "conditions": "10 µM", "endpoint": "inhibition", "result": "82.9%"}
